Read-outs that look alike come from different tables or passages of the source.
Tests used:
[1] = system: hpol η-deficient HAP-1 cells; assay: Cell viability; format: cell-based, human
How it was run: (§1)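 HAP-1 parental or CRISPR hpol η-null cells in IMDM with 10% FBS and 1% antibiotic/antimycotic, passage 8–10, seeded 5000 cells/well. Next day: CDDP 0–100 μM alone or with 0.1 or 1 μM test compound, 48 h. Cells washed twice in DPBS, then 2 μM Calcein-AM for 30 min at 25 °C; fluorescence ex 490/em 520 nm. Viability as % of untreated. […] Combination index by Chou–Talalay.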

[2] = system: γH2AX in hpol η-deficient HAP-1 cells; assay: γH2AX immunoblotting, hpol η-deficient HAP-1 cells; format: cell-based, human; details: CDDP (0.5 μM)
How it was run: (§2)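 HAP-1 cells treated with DMSO or 0.5 μM CDDP combined with 0.1 or 1 μM test compound. Pellets lysed at 4 °C in HEPES pH 7.5/Triton X-100 buffer with phosphatase and protease inhibitors. 30–40 μg protein run on 4–20% SDS-PAGE, transferred to nitrocellulose. Probed with anti-γH2AX (S139) 1:1500 and HRP anti-rabbit 1:4000; β-actin loading control; chemiluminescence. Bands normalized to β-actin, relative to DMSO; three biological replicates; t test.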

[3] = system: γH2AX in hpol η-proficient HAP-1 cells; assay: γH2AX immunoblotting, hpol η-proficient HAP-1 cells; format: cell-based, human; details: CDDP alone (0.5 μM)
How it was run: as §2

[4] = system: HAP-1 cells (hpol η-proficient, parental); assay: Cell viability; format: cell-based, human; details: read-out: EC50 of CDDP, cell viability, parental HAP-1
How it was run: as §1

[5] = system: pol binding to DNA; details: cited from earlier work
[6] = target: T1, hpol η (Homo sapiens, UniProt Q9Y253); details: cited from earlier work
T1 sequence (Q9Y253 1-437): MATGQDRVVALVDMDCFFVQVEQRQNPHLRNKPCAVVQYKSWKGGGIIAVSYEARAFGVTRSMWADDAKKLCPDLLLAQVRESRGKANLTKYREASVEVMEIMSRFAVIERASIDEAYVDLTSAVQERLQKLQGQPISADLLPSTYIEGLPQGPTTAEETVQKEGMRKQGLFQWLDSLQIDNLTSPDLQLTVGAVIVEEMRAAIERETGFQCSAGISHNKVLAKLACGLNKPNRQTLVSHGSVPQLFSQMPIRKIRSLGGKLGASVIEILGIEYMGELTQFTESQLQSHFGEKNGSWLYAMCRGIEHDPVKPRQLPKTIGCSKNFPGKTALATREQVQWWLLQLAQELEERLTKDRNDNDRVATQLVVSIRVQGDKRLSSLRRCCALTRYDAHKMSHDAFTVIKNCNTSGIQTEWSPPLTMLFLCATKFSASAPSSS

SMILES: N.N.[Cl][Pt][Cl] [CDDP, cis-diamminedichloroplatinum(II), reference compound]
- Reduction of CDDP EC50 by loss of hpol η ([1]; hpol η-deficient versus parental HAP-1): ~ 3 fold
- EC50 ([1]; read-out: EC50 of CDDP, cell viability, hpol η-deficient HAP-1, CDDP alone): 0.1 µM
- Increase of μH2AX [2]: ~ 5 fold
- Amount of μH2AX [3]: did not change substantially
- EC50 ([4]; CDDP + 0.1 μM PNR-7-02): 0.14 µM
- EC50 ([4]; CDDP + 1 μM PNR-7-02): 0.12 µM

SMILES: CC(C)c1ccc2c(c1)c(SC(C)(C)C)c(CC(C)(C)C(=O)O)n2Cc1ccc(Cl)cc1 [MK-886]
- Impact on pol binding to DNA [5]: negligible impact

SMILES: O=C1NC(=S)NC(=O)C1=Cc1cn(C(=O)c2ccccc2Br)c2ccc(Cl)cc12 [PNR-3-51, 5-((1-(2-bromobenzoyl)-5-chloro-1H-indol-3-yl)methylene)-2-thioxodihydropyrimidine-4,6(1H,5H)-dione]
- Specificity for hpol η over other pols ([6]; over other TLS and DNA repair pols): less than 2 fold
- IC50 ([6]; read-out: IC50 against hpol η, previous publication): ~30 µM

SMILES: CCOc1nc2cccc(C(=O)OC(C)OC(=O)OC3CCCCC3)c2n1Cc1ccc(-c2ccccc2-c2nnn[nH]2)cc1 (stereo not shown) [candesartan cilexetil]
- Impact on pol binding to DNA [5]: negligible impact

From publication PMC7312786 (Biochemistry, 2018)
